Assay results published in ChEMBL document CHEMBL1795310, “Novel agmatine and agmatine-like peptidomimetic inhibitors of the West Nile virus NS2B/NS3 serine protease” (Eur J Med Chem, 2011).
Active and inactive are the calls of the source. The rule behind the calls is not given here.

How the values were obtained:
[1] = Inhibition of West Nile virus NS2B-NS3 serine protease preincubated for 1 hr before addition of Pyr-RTKR-AMC fluorogenic substrate by measuring fluorescence every 45 seconds for 1 hr by fluorescence assay
Method in brief: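 WNV NS2B/NS3 protease (20 nM) preincubated with varying inhibitor concentrations 1 h at 25 °C in pH 8.0 buffer (10 mM Tris–HCl, 1 mM CHAPS, 20% v/v glycerol). Pyr-RTKR-AMC added to 20 μM final. Fluorescence (ex 355/em 460 nm) read at 37 °C every 45 s for 1 h. Duplicates. IC50 from sigmoidal fit of initial velocity vs log[inhibitor]. Nona-D-Arg-NH2 as positive control.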

[2] = target: Prothrombin (Homo sapiens) (UniProt P00734); experiment: Inhibition of thrombin assessed as fluorescence intensity at 100 uM pretreated for 1 hr before substrate addition measured every 45 seconds for 1 hr
Method in brief: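 Assay run with a commercial AFC thrombin kit. Thrombin (40 nM) incubated with inhibitor 1 h at 25 °C in kit reaction buffer, then AFC substrate added. Fluorescence (ex 380/em 500 nm) read at 25 °C. NAPAP served as positive control.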

[3] = Competitive inhibition of West Nile virus NS2B-NS3 serine protease assessed as rate of Pyr-RTKR-AMC hydrolysis every 45 seconds for 1 hr by Lineweaver-Burk plot analysis
Method in brief: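 Inhibitor at 0, 5, 10, 20, 40 and 70 μM preincubated with protease (20 nM) 1 h at 25 °C, pH 8.0 (10 mM Tris–HCl, 1 mM CHAPS, 20% v/v glycerol). Pyr-RTKR-AMC then added at 10–500 μM (seven levels). Hydrolysis followed at 37 °C, ex 355/em 460 nm. Ki from non-linear regression with a competitive inhibition model, alongside a 1/V vs 1/S plot.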

SMILES | IC50 [1] | Activity [2] | Ki [3]
N=C(N)NCCNC(=O)[C@H](CCCCN)NC(=O)[C@H](CCCCN)NC(=O)Cc1ccc(-c2ccccc2)cc1 | > 100 µM | – | –
N=C(N)NCCCCCNC(=O)[C@H](CCCCN)NC(=O)[C@H](CCCCN)NC(=O)Cc1ccc(-c2ccccc2)cc1 | > 100 µM | – | –
N=C(N)NCC1CCN(C(=O)[C@H](CCCCN)NC(=O)[C@H](CCCCN)NC(=O)Cc2ccc(-c3ccccc3)cc2)CC1 | > 100 µM | – | –
N=C(N)NCCCNC(=O)[C@H](CCCCN)NC(=O)[C@H](CCCCN)NC(=O)Cc1ccc(-c2ccccc2)cc1 | > 100 µM | – | –
N=C(N)NC[C@H]1CCN(C(=O)[C@H](CCCCN)NC(=O)[C@H](CCCCN)NC(=O)Cc2ccc(-c3ccccc3)cc2)C1 | > 100 µM | – | –

Now from value to compound, other results behind:

IC50 [1] | Activity [2] | SMILES | Ki [3]
> 100 µM | – | N=C(N)NC1CCC(NC(=O)[C@H](CCCCN)NC(=O)[C@H](CCCCN)NC(=O)Cc2ccc(-c3ccccc3)cc2)CC1 (stereo partly drawn) | –
18.2 µM | inactive | CC(=O)N[C@@H](CCCCN)C(=O)N[C@@H](CCCCN)C(=O)NCCCCNC(=N)N | –
20 µM | – | N=C(N)NC[C@@H]1CCN(C(=O)[C@H](CCCCN)NC(=O)[C@H](CCCCN)NC(=O)Cc2ccc(-c3ccccc3)cc2)C1 | –
61.2 µM | – | N=C(N)NC/C=C/CNC(=O)[C@H](CCCCN)NC(=O)[C@H](CCCCN)NC(=O)Cc1ccc(-c2ccccc2)cc1 | –
4.7 µM | inactive | N=C(N)NCCCCNC(=O)[C@H](CCCCN)NC(=O)[C@H](CCCCN)NC(=O)Cc1ccc(-c2ccccc2)cc1 | 2.05 µM
